Experimental data: publication PMC9524259 (Journal of medicinal chemistry, 2022)
Entries after “also recorded” stand apart in the source; their conditions may differ.

Tests used:
MDA-MB-231 cells [1] = assay: Antiproliferative MTT assay, MDA-MB-231; format: cell-based; conditions: for IC50: read-out: MDA-MB-231 IC50, 72 h with drug, MTT assay
A549 cells [2] = assay: Antiproliferative MTT assay, A549; format: cell-based; conditions: for IC50: read-out: A549 IC50, 72 h with drug, MTT assay
MDA-MB-231 cells [3] = assay: Clonogenic assay, MDA-MB-231; format: cell-based; conditions: 48 h treatment then 7 days fresh media
Procedure, shortened: (§1)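 Cells were seeded at 125 cells/mL in 6-well plates and left overnight to attach. Test compound was applied at two concentrations for 48 h at 37 °C, then removed. Fresh medium followed, changed every alternate day, for 7 days. Cells were washed in PBS, fixed in 4% paraformaldehyde and stained with 0.2% crystal violet for 1 h. Colonies of >50 cells were counted, and % growth was calculated relative to control; mean ± SD, n = 3.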

gankyrin [4] = biological target: T1, gankyrin (Homo sapiens, UniProt O75832); assay: Protein thermal shift; format: binding; conditions: Table S1
T1 sequence (O75832 1-226): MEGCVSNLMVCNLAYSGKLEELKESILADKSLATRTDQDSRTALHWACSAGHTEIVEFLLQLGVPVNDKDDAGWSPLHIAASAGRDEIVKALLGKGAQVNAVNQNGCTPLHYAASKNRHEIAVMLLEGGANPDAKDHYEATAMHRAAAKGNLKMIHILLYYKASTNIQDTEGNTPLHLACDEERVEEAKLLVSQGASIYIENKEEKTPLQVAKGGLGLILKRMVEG

gankyrin [5] = biological target: T1, gankyrin; assay: Circular dichroism spectra and thermal denaturation; format: binding; conditions: for CD spectra: α-helical (secondary structure) content of gankyrin: 100 nM to 1.5 μM compound, minima at 208 and 222 nm; for thermal denaturation of gankyrin monitored at 217 nm: 1.5 μM compound, 5 – 90 °C; for gankyrin precipitation in CD sample (visual examination): in presence of compound
Procedure, shortened: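 Gankyrin, His6-tagged, was expressed in LB cultures with 1 mM IPTG induction at 25 °C for ~5 h. It was purified by Ni-IMAC, the tag cut with TEV, then dialysed and re-passed over Ni-IMAC. CD was run in 1x PBS, 0.5% DMSO, pH 7.4, in a 1 mm cuvette, with test compound at 100 nM–1.5 μM. Spectra covered 190–260 nm with six accumulations. Thermal melts were read at 217 nm, 5–90 °C, 1 °C/min.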

MDA-MB-231 cells [6] = assay: Western blot of TSP levels, MDA-MB-231; format: cell-based; conditions: 48 h; for p53 levels: mutant p53
Procedure, shortened: (§2)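 Cells in 10 cm dishes were treated 48 h with varying concentrations of test compound (0.5% DMSO final) or DMSO alone. HuH6 and MDA-MB-231 were grown in DMEM/10% FBS; A549 in RPMI 1640. Harvested cells were lysed in RIPA with protease/phosphatase inhibitors, on ice for 60 min. Equal protein (15 μg) was run under reducing conditions and blotted to PVDF. Probes were p53, phospho-p53 S6 and S15, Rb, gankyrin, and cyclophilin.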

MDA-MB-231 spheroids = assay: Live-dead cell assay, MDA-MB-231 spheroids; format: cell-based; conditions: day 15, IC50 and half IC50 concentrations
Procedure, shortened: (§3)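 Spheroids from the growth study were stained after day 15 with calcein AM (live) and EthD-III (dead). Incubation was 30 min in the dark at room temperature, followed by fluorescence imaging at 4X. Live and dead signal were quantified; mean ± SD, n = 4.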

A549 cells [7] = assay: Clonogenic assay, A549; format: cell-based; conditions: 0.15 μM, 48 h treatment then 7 days fresh media
Procedure, shortened: as §1

A549 cells [8] = assay: Western blot of TSP levels, A549; format: cell-based; conditions: 48 h
Procedure, shortened: as §2

A549 cells [9] = assay: Cell cycle analysis, A549; format: cell-based; conditions: 0.3 μM, 72 h
gankyrin in A549 cells = biological target: T2, gankyrin in A549 cells (Homo sapiens, UniProt O75832); assay: Cellular thermal shift assay; format: cell-based; conditions: 0.3 μM, 48 h
T2 sequence (O75832 1-226): T1 sequence (O75832 1-226)

A549 spheroids = assay: Live-dead cell assay, A549 spheroids; format: cell-based; conditions: day 15, both concentrations
Procedure, shortened: as §3

HuH6 cells = assay: Western blot of TSP levels, HuH6; format: cell-based, human; conditions: 48 h (Figure S1)
Procedure, shortened: as §2

MDA-MB-231 cells [10] = assay: Cell cycle analysis, MDA-MB-231; format: cell-based; conditions: 2 μM, 72 h
Procedure, shortened: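 MDA-MB-231 cells in 10 cm dishes were exposed to 2 μM test compound (0.1% DMSO final) or DMSO alone for 72 h. Harvested cells were normalized, fixed in 70% ethanol at −20 °C overnight, pelleted and stained with a PI kit for 40 min at 37 °C. Analysis was by flow and imaging cytometry; mean ± SD, n = 3.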

[11] = biological target: T3, gankyrin in MDA-MB-231 cells (Homo sapiens, UniProt O75832); assay: Cellular thermal shift assay; format: cell-based; conditions: 2 μM, 48 h
T3 sequence (O75832 1-226): T1 sequence (O75832 1-226)
Procedure, shortened: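 Intact MDA-MB-231 cells were treated 48 h with 2 μM test compound (0.5% DMSO final) or DMSO. Cells were split into aliquots and heated separately at 50, 53, 56, 59, 62 and 65 °C. Lysis was in RIPA on ice for 60 min, then lysates were cleared at 15,000 rpm, 15 min, 4 °C. Equal protein was immunoblotted for gankyrin with actin as reference, and melt curves were built; mean ± SD, n = 3.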

Molecule: COC(=O)c1ccc(-n2cc(CCCC(=O)Nc3ccc(C)cc3)nn2)cc1 [Compound 20, Methyl p-{4-[3-(N-p-tolylcarbamoyl)propyl]-1H-1,2,3-triazol-1-yl}benzoate]
- improvement in antiproliferative activity against MDA-MB-231 as compared to cjoc42 (MDA-MB-231 cells [1]): 8–10 fold

Molecule: COC(=O)c1ccc(-n2cc(CCCC(=S)Nc3ccc(C)cc3)nn2)cc1 [Compound 21, Methyl p-{4-[3-(p-tolylcarbamthioyl)propyl]-1H-1,2,3-triazol-1-yl}benzoate]
- improvement in antiproliferative activity against A549 as compared to cjoc42 (A549 cells [2]): ~10 fold
- improvement in antiproliferative activity against MDA-MB-231 as compared to cjoc42 (MDA-MB-231 cells [1]): 8–10 fold

Molecule: COC(=O)c1ccc(-n2cc(CCCNC(=O)Nc3ccc(C)cc3)nn2)cc1 [Compound 26, Methyl p-(4-{3-[3-(p-tolyl)ureido]propyl}−1H-1,2,3-triazol-1-yl)benzoate]
- improvement in antiproliferative activity against MDA-MB-231 as compared to cjoc42 (MDA-MB-231 cells [1]): 8–10 fold

Molecule: COC(=O)c1ccc(-n2cc(CCCOc3ccc(C)cc3)nn2)cc1 [Compound 33, Methyl p-{4-[3-(p-tolyloxy)propyl]-1H-1,2,3-triazol-1-yl}benzoate]
- improvement in antiproliferative activity against MDA-MB-231 as compared to cjoc42 (MDA-MB-231 cells [1]): 8–10 fold

Molecule: Cc1ccc(NC(=O)CCCn2cc(-c3ccc(C(F)(F)F)cc3)nn2)cc1 [Compound 51b, N-p-Tolyl4-{4-[p-(trifluoromethyl)phenyl]-1H-1,2,3-triazol-1-yl}butyramide]
- % colony growth (MDA-MB-231 cells [3]; 2.30 μM): 60.3%
- gankyrin binding by protein thermal shift (gankyrin [4]): effectively bind gankyrin
- CD spectra: α-helical (secondary structure) content of gankyrin (gankyrin [5]): enhancement in the 222 nm spectral minimum; also recorded: signal enhancement
- thermal denaturation of gankyrin monitored at 217 nm (gankyrin [5]): complete denaturation across the entire measured temperature range
- Rb levels (MDA-MB-231 cells [6]): increase in Rb levels
- gankyrin levels (MDA-MB-231 cells [6]): remained relatively unchanged
- p53 levels (MDA-MB-231 cells [6]): relatively unchanged levels of p53
- green fluorescence intensity (live cells) (MDA-MB-231 spheroids): decrease in green intensity (live cells)
- red fluorescence intensity (dead cells) (MDA-MB-231 spheroids): increase in red fluorescence intensity (dead cells)

Molecule: COC(=O)c1ccc(-c2cn(CCCC(=O)Nc3ccc(-c4ccccc4)cc3)nn2)cc1 [Compound 51c, Methyl p-{1-[3-(N-4-biphenylylcarbamoyl)propyl]-1H-1,2,3-triazol-4-yl}benzoate]
- % colony growth (A549 cells [7]): 61.9%
- gankyrin binding by protein thermal shift (gankyrin [4]): effectively bind gankyrin
- CD spectra: α-helical (secondary structure) content of gankyrin (gankyrin [5]): weakening of secondary structure content in gankyrin
- thermal denaturation of gankyrin monitored at 217 nm (gankyrin [5]): complete denaturation across the entire measured temperature range
- gankyrin precipitation in CD sample (visual examination) (gankyrin [5]): only showed marginal precipitation
- Rb levels (A549 cells [8]): increased Rb levels
- gankyrin levels (A549 cells [8]): remained relatively unchanged
- p53 levels (A549 cells [8]): relatively unchanged p53 levels
- phosphorylated p53 (Ser6) levels (A549 cells [8]): increase the expression levels of phosphorylated p53 (Ser6)
- phosphorylated p53 (Ser15) levels (A549 cells [8]): also increased phosphorylated p53 (Ser15) expression levels
- cell population in the S and G2/M phases (A549 cells [9]): significantly decreasing the cell population in the S and G2/M phases
- cells in the G0/G1 phase (A549 cells [9]): significant increase in the number of cells in the G0/G1 phase
- gankyrin thermal stability (CETSA) (gankyrin in A549 cells): significant ability to decrease gankyrin thermal stability
- green intensity (live cells) (A549 spheroids): dose-dependent decrease in green intensity
- red intensity (dead cells) (A549 spheroids): increase in red intensity

Molecule: O=C(CCCn1cc(-c2ccc(C(F)(F)F)cc2)nn1)Nc1ccc(-c2ccccc2)cc1 [Compound 51d, N-4-Biphenylyl4-{4-[p-(trifluoromethyl)phenyl]-1H-1,2,3-triazol-1-yl}butyramide]
- % colony growth (MDA-MB-231 cells [3]; 1.0 μM): 72.4%
- gankyrin binding by protein thermal shift (gankyrin [4]): effectively bind gankyrin
- CD spectra: α-helical (secondary structure) content of gankyrin (gankyrin [5]): weakening of secondary structure content in gankyrin
- thermal denaturation of gankyrin monitored at 217 nm (gankyrin [5]): maintained gankyrin’s expected two-state transition but unfolded at an accelerated rate
- gankyrin precipitation in CD sample (visual examination) (gankyrin [5]): only showed marginal precipitation
- Rb levels (MDA-MB-231 cells [6]): increase in Rb levels
- gankyrin levels (MDA-MB-231 cells [6]): remained relatively unchanged
- p53 levels (MDA-MB-231 cells [6]): relatively unchanged levels of p53
- p53 and Rb levels (HuH6 cells): increased levels of both p53 and Rb
- cell population in the G2/M phase (MDA-MB-231 cells [10]): decrease in the cell population in the G2/M phase
- cell population in the S phase (MDA-MB-231 cells [10]): relatively unchanged
- cells in the G0/G1 phase (MDA-MB-231 cells [10]): significant increase in the number of cells in the G0/G1 phase
- gankyrin thermal stability (CETSA) [11]: significantly decreased
- green fluorescence intensity (live cells) (MDA-MB-231 spheroids): significant decrease in green fluorescence intensity (live cells)
- red fluorescence intensity (dead cells) (MDA-MB-231 spheroids): significant increase in red fluorescence intensity (dead cells)

Molecule: Methyl p-{4-[3-(p-toluoxy)propyl]-1H-1,2,3-triazol-1-yl}benzoate [Compound 25]
- IC50 (A549 cells [2]): > 100 µM
- IC50 (MDA-MB-231 cells [1]): > 100 µM

Molecule: Methyl p-{4-[3-(p-tolylcarbamthioyl)propyl]-1H-1,2,3-triazol-1-yl}benzoate [Compound 24]
- IC50 (A549 cells [2]): > 100 µM
- IC50 (MDA-MB-231 cells [1]): 82.4 µM
